Test results reported in ChEMBL document CHEMBL3272228, “Antimalarial activity of some novel derivatives of 2,4-diamino-5(p-chlorophenyl)-6-ethylpyrimidine (pyrimethamine)” (J Med Chem, 1976).
The source made the active and inactive calls. The rule behind the calls is not given here.

Experiments:
[1] = test system: Plasmodium gallinaceum; experiment: Antimalarial activity against Plasmodium gallinaceum infected in chicks assessed as increase in host survival at 120 mg/kg; type: functional, organism-based; design: dose 120 mg/kg
Procedure, shortened: (§1)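 P. gallinaceum in chicks given doses of 100–160 mg/kg. Activity is expressed as T/C, the increase in survival time in days.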

[2] = test system: Plasmodium berghei; experiment: Antimalarial activity against Plasmodium berghei KBG13 infected in mouse assessed as minimum dose required for disease cures; type: functional
Procedure, shortened: (§2)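 P. berghei strain KBG 13 in mice, groups of five treated, doses up to 640 mg/kg. Scored as increase in mean survival time in days over controls and as cured/treated. Reported values are the lowest dose giving any cure and the lowest dose showing activity.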

[3] = test system: Plasmodium berghei; experiment: Antimalarial activity against Plasmodium berghei KBG13 infected in mouse assessed as minimum dose required for activity; type: functional; conditions: for minimal effective dose: read-out: MED; procedure, shortened: as §2
[4] = test system: Plasmodium berghei; experiment: Antimalarial activity against Plasmodium berghei KBG13 infected in mouse assessed as increase in host mean survival time at minimum dose; type: functional
Procedure, shortened: (§3)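 Mice infected with Plasmodium berghei strain KBG 13. Five mice per dose group, with doses up to 640 mg/kg. Read-out is the increase in mean survival time in days, with cured/treated counts recorded. The minimum active dose is the lowest dose showing activity, and survival gain is also reported at that dose.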

[5] = test system: Plasmodium berghei; experiment: Antimalarial activity against Plasmodium berghei KBG13 infected in mouse assessed as increase in host mean survival time at 640 mg/kg; type: functional; procedure, shortened: as §3
[6] = test system: Plasmodium berghei; experiment: Antimalarial activity against Plasmodium berghei KBG13 infected in mouse assessed as disease cures at 640 mg/kg; type: functional, organism-based; design: dose 640 mg/kg; procedure, shortened: as §2
[7] = test system: Plasmodium gallinaceum; experiment: Antimalarial activity against Plasmodium gallinaceum infected in chicks assessed as increase in host survival time at 100 to 160 mg/kg; type: functional; conditions: dose mg/kg 100-160
Procedure, shortened: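 Chicks infected with Plasmodium gallinaceum, in limited testing at doses of 100-160 mg/kg. Activity is expressed as T/C in days of survival at the respective dose levels.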

[8] = test system: Mus musculus; experiment: Toxicity in mouse infected with Plasmodium berghei KBG13 assessed as animal death at 640 mg/kg; type: organism-based; design: dose 640 mg/kg; conditions: in vivo
[9] = species on record: Mus musculus; experiment: Toxicity in mouse infected with Plasmodium berghei KBG13 assessed as animal death at 4 times minimum curative dose; type: organism-based; conditions: in vivo
[10] = test system: Plasmodium gallinaceum; experiment: Antimalarial activity against Plasmodium gallinaceum infected in chicks assessed as increase in host survival; type: functional, organism-based; procedure, shortened: as §1
[11] = species on record: Mus musculus; experiment: Toxicity in mouse infected with Plasmodium berghei KBG13 assessed as animal death at 2 times minimum curative dose; type: organism-based; conditions: in vivo

SMILES | MCD [2] [mg/kg] | minimal effective dose [3] [mg/kg] | MST [4] [days] | Activity [6] | other results
C/C(c1nc(N)nc(N)c1-c1ccc(Cl)cc1)=[N+](\C)[O-] | 640 | 160 | 3.1 |  | Activity [1]: inactive
C/C(=N/N)c1nc(N)nc(N)c1-c1ccc(Cl)cc1 |  | 160 | 8.4 |  | MST [5]: 14.8 days
COC(C)(OC)c1nc(N)nc(N)c1-c1ccc(Cl)cc1 | 320 | 40 | 4.5 | Active | MST [7]: 5.4 days
CC(=O)c1nc(N)nc(N)c1-c1ccc(Cl)cc1 | 320 | 80 | 5.9 |  | Activity [8]: Toxic
CN/N=C(\C)c1nc(N)nc(N)c1-c1ccc(Cl)cc1 |  |  |  |  | Activity [8]: Toxic; Activity [2]: inactive; Activity [3]: inactive; Activity [4]: inactive
CC(=O)NC(C)c1nc(N)nc(N)c1-c1ccc(Cl)cc1 (racemic) |  |  |  | inactive | Activity [2]: inactive; Activity [3]: inactive; Activity [4]: inactive
C/C(=N/O)c1nc(N)nc(N)c1-c1ccc(Cl)cc1 |  | 160 | 3.4 |  | MST [5]: 5.4 days
CC(O)c1nc(N)nc(N)c1-c1ccc(Cl)cc1 (racemic) |  | 80 | 4.7 | Active | MST [7]: 5.4 days
CC(N)c1nc(N)nc(N)c1-c1ccc(Cl)cc1 (configuration not stated) |  |  |  | inactive | Activity [2]: inactive; Activity [3]: inactive; Activity [4]: inactive
CCOC(C)(OCC)c1nc(N)nc(N)c1-c1ccc(Cl)cc1 | 160 | 20 | 3.5 | Active | MST [7]: 5.4 days; Activity [9]: Non-toxic
CCN(CC)CCCC(C)NC(C)c1nc(N)nc(N)c1-c1ccc(Cl)cc1 (configuration not stated) |  |  |  |  | Activity [10]: inactive
C/C(=N\N(C)C)c1nc(N)nc(N)c1-c1ccc(Cl)cc1 | 320 | 40 | 3.8 |  | Activity [8]: Toxic
CCc1nc(N)nc(N)c1-c1ccc(Cl)cc1 [PYRIMETHAMINE] | 40 |  |  |  | Activity [11]: Toxic
C/C(=N\NC(=N)N)c1nc(N)nc(N)c1-c1ccc(Cl)cc1 |  |  |  | inactive | Activity [2]: inactive; Activity [3]: inactive; Activity [4]: inactive
